Measured values taken from PubChem BioAssay.
Active and inactive are the calls of the source.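 Rule for the calls, unless noted: active = fluorescence slope after compound addition differing from the mean of all tested samples at 99.7% confidence, mostly higher but some lower; inactive = the rest.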

Legend:
[1] = inhibitors of TNFa-induced NFkB p65 translocation, primary screen, imaging, HUVEC, MLSMR starter and 10KST1 sets (AID 438;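 active = inhibition above 20% together with a positive visual image hit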;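 note: compound added about 3h40 before a 20 min TNFalpha stimulation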;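 for inhibition: signal is the nuclear over cytoplasmic p65 intensity ratio per well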); settings: HUVEC TNFa-induced p65 nuclear translocation; cell count: measured here: nuclei count (cytotoxicity indicator), at 2.08 µM; inhibition: at 2 µM, stronger effect = higher value, 0% TNFa-plus-vehicle, 100% no-TNFa wells
[2] = inhibitors of mutant huntingtin aggregation, primary screen, imaging, exon1htt(103Q)mCFP cells, high-content imaging (AID 483;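 active = visual image review flags a hit and inhibition of aggregation exceeds 20%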;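 note: compound exposure lasted 3 days before fixation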;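 for nuclei count: percent of the per-plate median nuclei count of sample wells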); settings: exon1htt(103Q)mCFP cell line, aggregate imaging, at 2 µM; inhibition of aggregation: stronger effect = higher value; nuclei count: measured here: cell count, toxicity
[3] = inhibitors of E-selectin induction by TNFa, primary screen, imaging, HUVEC, immunofluorescence, MLSMR starter and 10KST1 sets (AID 487;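 active = visually confirmed hit in the image check and inhibition above 20%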;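 for inhibition: signal is fraction of cell area covered by stained E-selectin grains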;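 for nuclei count: 100% = median nuclei count of all wells on the same plate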); settings: HUVEC TNFalpha-induced E-selectin immunofluorescence imaging, at 2 µM; inhibition: stronger effect = higher value; nuclei count: measured here: cell number, toxicity
[4] = biological target: Voltage-gated potassium channel subunit beta-2 (Rattus norvegicus) (UniProt P62483); experiment: KvBeta enzyme negative modulators, primary screen, biochemical, NADPH fluorescence (AID 622;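 active = fluorescence slope higher than the sample average by over 3 SD, cut at about -0.22 in these data, passing the limit was not always enough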;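 note: slope of raw intensity against log time taken from 70 to 1610 s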); settings: recombinant KvBeta, 4-cyanobenzaldehyde reduction, at 10 µM, stronger effect = higher value
[5] = biological target: Voltage-gated potassium channel subunit beta-2 (Rattus norvegicus) (UniProt P62483); experiment: KvBeta positive modulators, primary screen, biochemical, NADPH fluorescence (AID 623;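 active = NADPH fluorescence slope more negative than the mean of all samples by about 3 SD, 99.7% confidence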;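 note: fluorescence intensity change per second fitted from 20 to 320 s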); settings: Recombinant KvBeta, NADPH fluorescence decrease slope, 10 min; at 10 µM; stronger effect = lower value
[6] = biological target: Muscarinic acetylcholine receptor M4 (Homo sapiens) (UniProt P08173); experiment: compounds altering M4/GIRK thallium flux, either direction, primary screen, M4 allosteric agonist project, cell-based, HEK293 M4/GIRK, BTC-AM (AID 625); settings: at 10 µM, actives lie on both sides;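 note: thallium influx through GIRK channels coupled to M4 in HEK293 cells with BTC-AM dye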
In short: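 Material: M4/GIRK1/GIRK2 stable HEK293 cell line. Medium: pH 7.3 thallium assay buffer. Dosing: single compound concentration, 10 µM final. Schedule: 1 h dye loading, 2 min kinetic read. Measured by: kinetic fluorescence with BTC-AM dye. Read-out: post-addition slope, 15–24 s, of baseline-normalized fluorescence. Benchmarks: carbachol and DMSO controls.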

[7] = inhibitors of Sendai virus-induced IRF3 signaling, primary screen, TLR/RLR signaling modifier project, cell-based, Sendai virus stimulus, luciferase, 10K MLSCN set (AID 602276;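 active = inhibition at or above 50% at 10 µM; inactive = inhibition below 50%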;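 note: firefly luciferase from ISG56 promoter only with Renilla not read in this screen; 0% = Sendai virus plus DMSO and 100% = medium plus DMSO without virus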); settings: HEK293 RL24 IRF3 luciferase reporter, at 10 µM, stronger effect = higher value
[8] = inhibitors of poly I:C-induced TLR3 signaling, primary screen, cell-based, poly I:C stimulus, luciferase, 10K MLSCN set (AID 602277;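 active = inhibition of the reporter signal at or above 50%; inactive = inhibition below 50%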); settings: HEK293-TLR3 RL24 IRF3 luciferase reporter, at 10 µM, stronger effect = higher value

Chain of Muscarinic acetylcholine receptor M4 (Homo sapiens) (P08173 whole entry, looked up): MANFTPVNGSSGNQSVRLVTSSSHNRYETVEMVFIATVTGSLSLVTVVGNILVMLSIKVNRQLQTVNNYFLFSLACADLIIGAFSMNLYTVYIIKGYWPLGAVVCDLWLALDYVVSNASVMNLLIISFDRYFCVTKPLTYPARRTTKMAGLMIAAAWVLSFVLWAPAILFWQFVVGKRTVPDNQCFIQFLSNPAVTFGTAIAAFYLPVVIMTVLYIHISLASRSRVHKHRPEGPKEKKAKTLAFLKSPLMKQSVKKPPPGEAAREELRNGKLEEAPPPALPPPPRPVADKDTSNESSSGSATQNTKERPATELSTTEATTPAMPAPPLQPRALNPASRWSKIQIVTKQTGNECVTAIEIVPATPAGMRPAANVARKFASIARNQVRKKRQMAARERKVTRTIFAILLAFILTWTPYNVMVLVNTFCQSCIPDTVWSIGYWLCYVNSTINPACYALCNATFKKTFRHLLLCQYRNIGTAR
Chain of Voltage-gated potassium channel subunit beta-2 (Rattus norvegicus) (P62483 whole entry, looked up): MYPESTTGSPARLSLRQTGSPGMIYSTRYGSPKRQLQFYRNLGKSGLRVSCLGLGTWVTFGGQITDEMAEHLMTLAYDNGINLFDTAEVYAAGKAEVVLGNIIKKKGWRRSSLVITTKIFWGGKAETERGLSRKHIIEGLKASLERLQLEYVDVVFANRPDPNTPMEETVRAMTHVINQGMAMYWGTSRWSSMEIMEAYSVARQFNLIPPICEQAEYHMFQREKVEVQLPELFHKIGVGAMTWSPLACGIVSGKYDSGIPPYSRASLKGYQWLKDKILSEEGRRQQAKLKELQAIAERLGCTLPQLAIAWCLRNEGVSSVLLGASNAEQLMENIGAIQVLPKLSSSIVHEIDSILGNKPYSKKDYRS

| Structure (SMILES) | cell count [1] | inhibition [1] | inhibition of aggregation [2] | nuclei count [2] | inhibition [3] | nuclei count [3] | fluorescence slope [4] | NADPH fluorescence slope [5] | fluorescence slope [6] | inhibition [7] | inhibition [8] |
| --- | --- | --- | --- | --- | --- | --- | --- | --- | --- | --- | --- |
| Cn1nc(-c2ccc(C(=O)N3CCN(c4ccccc4)CC3)cc2)c2ccccc2c1=O | 769 | -4% (inactive) | 10.9% (inactive) | 90.3% | -13.7% (inactive) | 110% | -0.552 (inactive) | -4.4e-05 (inactive) | 0.00744 (inactive) | -31.8% (inactive) | -26.4% (inactive) |
| COCCN1C(=O)C(=O)/C(=C(/O)c2ccc(OC(C)C)cc2)C1c1cccnc1 (stereo not drawn) | 644 | -4.7% (inactive) | -7.9% (inactive) | 116% | 19.8% (inactive) | 104% | -0.422 (inactive) | -1.5e-05 (inactive) | 0.00536 (inactive) | 17.3% (inactive) | 19.8% (inactive) |
| COC(=O)COc1ccc(S(=O)(=O)NCCC2=CCCCC2)cc1 | 515 | -0.5% (inactive) | 29% (inactive) | 79.1% | -31.4% (inactive) | 107% | -0.544 (inactive) | -2.1e-05 (inactive) | 0.00377 (inactive) | 15.8% (inactive) | 20.7% (inactive) |
| COc1cccc(NC(=O)CN2CCN(c3ccccc3F)CC2)c1 | 275 | -7.3% (inactive) | 19.4% (inactive) | 90.1% | 11.9% (inactive) | 86.8% | -0.526 (inactive) | 0.000174 (inactive) | 0.00586 (inactive) | 17.2% (inactive) | 10.2% (inactive) |
| CC1CCN(S(=O)(=O)c2ccc(NC(=O)CSc3nnnn3C)cc2)CC1 | 289 | -5.4% (inactive) | -4.7% (inactive) | 107% | -1.6% (inactive) | 91.8% | -0.411 (inactive) | -3.1e-05 (inactive) | 0.00682 (inactive) | 10.9% (inactive) | 20.7% (inactive) |
| Cc1occc1C(=O)Nc1ccccc1NC(=O)c1ccoc1C | 425 | -11.5% (inactive) | 29.8% (inactive) | 87.4% | 40.5% (inactive) | 90.2% | -0.543 (inactive) | -3.1e-05 (inactive) | 0.00485 (inactive) | 12.7% (inactive) | 24.7% (inactive) |
| O=C(NCCN1CCOCC1)c1ccc2c(c1)N(Cc1ccccc1)C(=O)CS2 | 773 | -9.5% (inactive) | -8.5% (inactive) | 102% | 20.7% (inactive) | 105% | -0.564 (inactive) | 2e-05 (inactive) | 0.00419 (inactive) | -1.65% (inactive) | 8.57% (inactive) |
| COc1cc(-c2nnc(SCC(=O)c3cc(C)n(CC4CCCO4)c3C)o2)cc(OC)c1OC (stereo not drawn) | 317 | 2.8% (inactive) | 23.1% (inactive) | 94.5% | -43.2% (inactive) | 115% | -0.245 (inactive) | -3.7e-06 (inactive) | 0.00647 (inactive) | 24.8% (inactive) | 27.1% (inactive) |
| O=C1CC2CS(=O)(=O)CC2N1c1ccc(Oc2ccccc2)cc1 (stereo not drawn) | 330 | 3.1% (inactive) | 5.7% (inactive) | 88.5% | -33.8% (inactive) | 106% | -0.395 (inactive) | -8.8e-05 (inactive) | 0.00573 (inactive) | 17.3% (inactive) | 33% (inactive) |
| Cc1ccc(-c2nnn(CC(=O)N(CC(=O)NCC3CCCO3)c3ccccc3)n2)o1 (stereo not drawn) | 618 | -3.6% (inactive) | -12.2% (inactive) | 85.7% | -161% (inactive) | 106% | -0.584 (inactive) | -1.6e-05 (inactive) | 0.00876 (inactive) | 1.41% (inactive) | 5.51% (inactive) |
| COCC(=O)N(Cc1nc2ccccc2c(=O)[nH]1)Cc1cccs1 | 608 | -5.4% (inactive) | -6.1% (inactive) | 105% | -64.2% (inactive) | 114% | -0.557 (inactive) | -3e-05 (inactive) | 0.00566 (inactive) | 20.3% (inactive) | 22.3% (inactive) |
| COc1ccc2nc(C)cc(N3CCOCC3)c2c1 | 401 | -8.1% (inactive) | -8% (inactive) | 104% | -34.7% (inactive) | 84.3% | -0.484 (inactive) | -0.000239 (inactive) | 0.0041 (inactive) | 16.2% (inactive) | 18.7% (inactive) |
| O=C(COc1ccc(S(=O)(=O)N2CCCC2)cc1Cl)NC1CC1 | 349 | 5.7% (inactive) | -1.8% (inactive) | 58.7% | 21.6% (inactive) | 98.3% | -0.232 (inactive) | -1.9e-05 (inactive) | 0.007 (inactive) | 15.4% (inactive) | 16.4% (inactive) |
| CCOC(=O)c1sc2nc3c(cc2c1N)COC(C)(C)C3 | 746 | -5.9% (inactive) | 0.2% (inactive) | 105% | 8.8% (inactive) | 105% | -0.432 (inactive) | -5.4e-06 (inactive) | 0.0043 (inactive) | -38.4% (inactive) | -104% (inactive) |
| Cc1nc2ccc(NC(=O)N3CCOCC3)cc2s1 | 416 | 0.5% (inactive) | -0.3% (inactive) | 96.2% | -51% (inactive) | 109% | -0.497 (inactive) | 8.6e-06 (inactive) | 0.00618 (inactive) | 10.7% (inactive) | 8.12% (inactive) |
| Cc1ccsc1C1C2=C(CCCC2=O)Nc2ncnn21 (stereo not drawn) | 266 | -3.8% (inactive) | 15.5% (inactive) | 86.7% | -2.9% (inactive) | 101% | -0.523 (inactive) | -0.000154 (inactive) | 0.00358 (inactive) | 12.8% (inactive) | 16.1% (inactive) |
| Cc1cnc(C(=O)Nc2ccc(-n3cnnn3)cc2)cn1 | 508 | -16.7% (inactive) | -8.7% (inactive) | 95.2% | 15.8% (inactive) | 95.7% | -0.513 (inactive) | -5.9e-05 (inactive) | 0.00454 (inactive) | 10.3% (inactive) | -4.35% (inactive) |
| COc1ccccc1S(=O)(=O)n1cc(Cc2ccccc2)c(N)n1 | 341 | -21.8% (inactive) | 0.9% (inactive) | 89% | -28.1% (inactive) | 114% | -0.493 (inactive) | -1.1e-05 (inactive) | 0.0055 (inactive) | 3.66% (inactive) | 31.1% (inactive) |
| CSC(=O)CC(=O)NC(=O)c1ccccc1 | 373 | 0% (inactive) | -2.5% (inactive) | 90% | -76.9% (inactive) | 159% | -0.605 (inactive) | 1.1e-06 (inactive) | 0.00374 (inactive) | 7.05% (inactive) | 5.94% (inactive) |
| CCOC(=O)c1nnn(-c2nonc2NC(C)=O)c1C | 323 | 6.5% (inactive) | -14.1% (inactive) | 98.9% | -39.1% (inactive) | 93.3% | -0.58 (inactive) | -1.6e-05 (inactive) | 0.00665 (inactive) | 17.3% (inactive) | 14% (inactive) |
| COc1ccc(/C(O)=C2/C(=O)C(=O)N(CC3CCCO3)C2c2cccc(OC)c2)cc1 (stereo not drawn) | 717 | 3.9% (inactive) | -15.3% (inactive) | 118% | 36.2% (inactive) | 97.6% | -0.429 (inactive) | -3.2e-05 (inactive) | 0.00604 (inactive) | 14.7% (inactive) | 21.1% (inactive) |
| COc1cccc(OC)c1C(=O)Nc1ccccc1N1CCCC1 | 417 | -3.4% (inactive) | 3.7% (inactive) | 92.9% | 4.8% (inactive) | 118% | -0.474 (inactive) | -5.8e-05 (inactive) | 0.00391 (inactive) | 15.4% (inactive) | 8.75% (inactive) |
| COc1ccc(-c2[nH]nc3c2C(c2ccccc2OC(=O)N2CCOCC2)C(C#N)=C(N)O3)cc1 (stereo not drawn) | 663 | -15.1% (inactive) | -9.9% (inactive) | 104% | -15.6% (inactive) | 104% | -0.574 (inactive) | -3.5e-05 (inactive) | 0.00609 (inactive) | 25.8% (inactive) | 19% (inactive) |
| COc1cc2[nH]c(=O)n(CCCCCC(=O)NCCCN3CCCC3=O)c(=O)c2cc1OC | 703 | -23.7% (inactive) | 3.9% (inactive) | 102% | -42.1% (inactive) | 124% | -0.457 (inactive) | -7.1e-05 (inactive) | 0.0052 (inactive) | 13.3% (inactive) | 22.1% (inactive) |
| Cc1cc(O)c(C2(C(F)(F)F)NCCNC2=O)cc1C (stereo not drawn) | 560 | 4.7% (inactive) | 24.3% (inactive) | 84.5% | 63.7% (inactive) | 63.2% | -0.576 (inactive) | 1e-05 (inactive) | 0.00721 (inactive) | 17.6% (inactive) | 29.3% (inactive) |
| O=C1CCC(=O)N1OCCCCOc1ccccc1 | 692 | 3.7% (inactive) | -1.2% (inactive) | 105% | 7.8% (inactive) | 106% | -0.421 (inactive) | 3.2e-05 (inactive) | 0.00701 (inactive) | 15.8% (inactive) | 18% (inactive) |
| CCn1c(COc2cccc3ccccc23)nnc1SCC(N)=O | 436 | 9.4% (inactive) | -3.1% (inactive) | 99.6% | -0.1% (inactive) | 124% | -0.524 (inactive) | -6.7e-05 (inactive) | 0.00477 (inactive) | 12.9% (inactive) | 19.7% (inactive) |
| Cc1nc2ccccn2c1/C(O)=C1\C(=O)C(=O)N(CCN2CCOCC2)C1c1cccs1 (stereo not drawn) | 318 | 0.2% (inactive) | 0.3% (inactive) | 99.6% | -41.3% (inactive) | 116% | -0.301 (inactive) | -1.7e-05 (inactive) | 0.00659 (inactive) | -0.701% (inactive) | 7.4% (inactive) |
